Activity calls are given as the source filed them. The rule behind the calls is not given here.
Assays:
[1] = test system: 3T3-L1; assay: Lipid lowering activity in mouse 3T3-L1 cells assessed as reduction in adipogenic cocktail-induced triglyceride levels incubated for 6 days by GPO-POD assay; format: functional, cell-based; details: for EC50: 3T3-L1, 144 h
Outline: (§1)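 Confluent 3T3-L1 cells were treated from day 0 in cocktail (IBMX, dexamethasone, insulin) for 3 days, then re-dosed in insulin medium for 3 more days. For dose–response, concentrations were 0–10 µM (0.01, 0.1, 0.3, 1, 3, 10). On day 6, cells were lysed in 0.2% Triton X-100 and TG was measured by GPO-POD and normalized to BCA protein as % of control. EC50 was fitted from the dose–response. N = 4.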

[2] = test system: 3T3-L1; assay: Cytotoxicity against mouse 3T3-L1 cells assessed as change in LDH releasing level at 5 uM after 6 days by LDH releasing assay; format: cell-based; details: 3t3-l1, 144 h, time 6 day
Outline: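 Differentiating 3T3-L1 cells were treated at 5 µM for 6 days. Plates were centrifuged and LDH activity in the supernatant was read at 490 nm. Release was expressed as fold = (treated − blank)/(control − blank), with untreated cells as blank and vehicle-differentiated control set to 1.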

[3] = Stability in Sprague-Dawley rat liver microsomes assessed as rate constant […] up to 60 mins in presence of NADPH by LC-MS/MS analysis; format: ADME, Microsome
[4] = test system: 3T3-L1; assay: Inhibition of mouse 3T3-L1 cells adipocyte differentiation assessed as reduction in adipogenic cocktail-induced fatty acid synthase protein expression at 0.3 to 1 uM after 6 days by Western blot analysis; format: functional, cell-based; details: dose 0.3-1 µM, time 6.0 day
Outline: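 3T3-L1 preadipocytes were differentiated with cocktail for 3 days, then insulin medium for 3 days, with compound (0.3 or 1 µM) present throughout. Cells were harvested on day 6 and proteins measured by Western blot, with densitometry normalized to actin.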

[5] = test system: 3T3-L1; assay: Activation of AMPK pathway in adipogenic cocktail-induced mouse 3T3-L1 cells assessed as decrease in ATP level at 0.3 to 1 uM after 24 hrs; format: cell-based; details: filed as activator, dose 0.3-1 µM
Outline: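 Confluent 3T3-L1 pre-adipocytes exposed to adipogenic cocktail (0.5 mM IBMX, 100 ng/mL dexamethasone, 2 µg/mL insulin) with compound at 0.3 or 1 µM for 24 h. ATP quantified with a commercial luminescent kit and normalized to protein.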

[6] = test system: 3T3-L1; assay: Activation of AMPK pathway in adipogenic cocktail-induced mouse 3T3-L1 cells assessed as increase in AMP to ATP ratio at 0.3 to 1 uM after 24 hrs; format: cell-based; details: filed as activator, dose 0.3-1 µM
[7] = test system: C2C12; assay: Activation of AMPK pathway in mouse C2C12 cells assessed as increase in glucose uptake at 0.3 to 1 uM after 6 hrs in presence of insulin by 2-NBDG/Hoechst 33342 staining based Confocal microscopic method; format: cell-based; details: filed as activator, dose 0.3-1 µM
Outline: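 C2C12 myoblasts kept in DMEM with 10% FBS and 1% penicillin/streptomycin at 37 °C under 5% CO2.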

[8] = test system: Mus musculus; assay: Antiobesity activity in high fat diet-induced obese C57BL/6J mouse model assessed as decrease in fat mass at 20 mg/kg, ip administered for every other days for 6 weeks; format: functional, organism-based
[9] = test system: Mus musculus; assay: Antiobesity activity in high fat diet-induced obese C57BL/6J mouse model assessed as decrease in size of adipocytes at 20 mg/kg, ip administered for every other days for 6 weeks by H and E staining based assay; format: functional, organism-based
[10] = Toxicity in ip dosed C57BL/6J mouse administered for every other days for 6 weeks; format: organism-based; details: in vivo
Outline: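 Male C57BL/6J mice (7–8 weeks) were fed an HFC diet (60% fat, 1% cholesterol) from week 1 and given 20 mg/kg i.p. every other day for 6 weeks from week 9, in saline with 10% ethanol and 10% castor oil, against a vehicle group. At the end, after a 6 h fast under ketamine/xylazine, plasma was taken for auto-analyzer ALT, AST, TBIL, ALB, BUN and creatinine, and tissues were weighed.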

[11] = AUC(0 to infinity) in Sprague-Dawley rat at 2 mg/kg, iv up to 24 hrs by LC-MS/MS analysis; format: ADME, organism-based; set-up: route intravenous, dose 2 mg/kg, time <=24; details: in vivo
Outline: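 Male Sprague-Dawley rats (180-220 g, n = 3) received a single intravenous dose of 2 mg/kg in ethanol/saline (5:95). Blood was sampled at 0, 30 min, 1, 2, 4, 8, 12 and 24 h after dosing and centrifuged to plasma. Plasma drug levels were measured by LC-MS/MS, and pharmacokinetic parameters were calculated from the concentration-time data.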

[12] = Clearance in Sprague-Dawley rat at 2 mg/kg, iv up to 24 hrs by LC-MS/MS analysis; format: ADME, organism-based; details: in vivo
Outline: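 Male SD rats (180–220 g, n = 3) received compound in ethanol/saline (5:95), either intravenously at 2 mg/kg or intragastrically at 5 mg/kg. Plasma was sampled at 0, 0.5, 1, 2, 4, 8, 12 and 24 h. Concentrations were measured by LC-MS/MS, and PK parameters were calculated from the concentration–time data.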

[13] = test system: Mus musculus; assay: Antiobesity activity in high fat diet-induced obese C57BL/6J mouse model assessed as AST level at 20 mg/kg, ip administered for every other days for 6 weeks by auto-analyzer method (reference value: 341.6 +/- 23.8 U/L); format: functional
Outline: (§2)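 Male C57BL/6J mice (7–8 weeks) fed HFC diet (60% fat, 1% cholesterol) for up to 14 weeks. From week 9, given 20 mg/kg i.p. every other day for 6 weeks in saline with 10% ethanol and 10% castor oil, or vehicle. Body weight and food intake recorded daily. At end, mice fasted 6 h, anesthetized, and blood collected into EDTA. Plasma chemistry run on an auto-analyzer; insulin by ultra-sensitive ELISA.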

[14] = test system: Mus musculus; assay: Antiobesity activity in high fat diet-induced obese C57BL/6J mouse model assessed as total bilirubin level at 20 mg/kg, ip administered for every other days for 6 weeks by auto-analyzer method (reference value: 1.3 +/- 0.12 mM); format: functional
[15] = test system: Mus musculus; assay: Antiobesity activity in high fat diet-induced obese C57BL/6J mouse model assessed as glucose level at 20 mg/kg, ip administered for every other days for 6 weeks by auto-analyzer method (reference value: 11.8 +/- 1.3 mM); format: functional; outline: as §2
[16] = test system: Mus musculus; assay: Antiobesity activity in high fat diet-induced obese C57BL/6J mouse model assessed as ratio of LDL cholesterol level to HDL cholesterol level at 20 mg/kg, ip administered for every other days for 6 weeks by auto-analyzer method (reference value: 0.4 +/- 0.13); format: functional
[17] = test system: 3T3-L1; assay: Lipid lowering activity in mouse 3T3-L1 cells assessed as reduction in adipogenic cocktail-induced triglyceride levels at 5 uM incubated for 6 days by GPO-POD assay relative to control; format: functional; set-up: scale not given: the % may be the effect or the level left; details: time 6 day; outline: as §1
[18] = test system: 3T3-L1; assay: Lipid lowering activity in mouse 3T3-L1 cells assessed as adipogenic cocktail-induced triglyceride levels at 1 uM incubated for 6 days by GPO-POD assay relative to control; format: functional; details: time 6 day; outline: as §1
[19] = test system: 3T3-L1; assay: Activation of AMPK pathway in mouse 3T3-L1 cells assessed as increase in […] mRNA expression at 1 uM after 24 hrs by RT-qPCR analysis; format: cell-based; details: filed as activator

Structure (SMILES) | EC50 [1] [nM] | Activity ([1]; dose 1-5 µM, time 6.0 day) | Activity [2] | k el at 1 h [3] [s⁻¹] | inhibition [4] | Activity [5] | Activity [6] | Activity [7] | Activity [8] | Activity [9] | LD50 at 1008 h [10] [mg/kg] | AUC(0-inf) [11] [ng·h/mL] | clearance [12] [mL/min/kg] | Activity [13] [U/L] | Activity [14] [mmol] | Activity [15] [mM] | Ratio [16] | Activity [17] [%] | Activity [18] [%] | Activity [19]
COc1ccc2[nH]c(-c3nc(NCCCCN4CCCC4)c4ccccc4n3)c(C=O)c2c1 | 33 | Dose-dependent effect | Non-Toxic | 6.17e-05 | Active | Active | Active | Active | Active | Active | 500 | 314 | 107 | 163.7 | 0.9 | 9.3 | 0.25 |  |  | 
CN(C)CCCNc1nc(-c2[nH]c3ccccc3c2C=O)nc2ccccc12 | 91 |  |  | 8.83e-05 |  |  |  |  |  |  |  |  |  |  |  |  |  | 89.3 | 20.8 | Active

— ChEMBL document CHEMBL4732044, “Discovery of a promising agent IQZ23 for the treatment of obesity and related metabolic disorders” (Eur J Med Chem, 2020)
